According to ChEMBL document CHEMBL2331540, “Synthesis and SAR study of pyrrolo[3,4-b]pyridin-7(6H)-one derivatives as melanin concentrating hormone receptor 1 (MCH-R1) antagonists” (Bioorg Med Chem Lett, 2013):
In brackets after ≈: the same amount, converted by molar mass.

Legend:
[1] = biological target: Melanin-concentrating hormone receptor 1 (Homo sapiens, UniProt Q99705); experiment: Displacement of Eu-MCH from human MCHR1 expressed in CHO cell membranes by TRF assay
Method in brief: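 Competitive binding on membranes of CHO cells expressing human MCH-R1, with Eu-labeled MCH as tracer; bound label read by time-resolved fluorometry, values given as IC50.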

Rattus norvegicus [2] = experiment: Oral bioavailability in rat at 10 mg/kg; type: ADME, organism-based; details: in vivo
Method in brief: (§1)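 Rats dosed at 10 mg/kg by both iv and po routes, n = 3; plasma pharmacokinetic parameters derived from the iv/po study.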

Rattus norvegicus [3] = experiment: Volume of distribution at steady state in rat at 10 mg/kg, po and iv; type: ADME, organism-based; design: dose 10 mg/kg, route oral; details: in vivo; method in brief: as §1
[4] = Half life in rat at 10 mg/kg, po and iv; type: ADME, organism-based; design: dose 10 mg/kg, route oral; details: in vivo; method in brief: as §1
Rattus norvegicus [5] = experiment: AUC in rat at 10 mg/kg, po; type: ADME, organism-based, Plasma; design: dose 10 mg/kg, route oral; details: in vivo; method in brief: as §1
CYP3A4 = CYP3A4 (Homo sapiens, UniProt P08684); experiment: Inhibition of CYP3A4 (unknown origin) at 10 uM relative to control; type: ADME
CYP2D6 = CYP2D6 (Homo sapiens, UniProt P10635); experiment: Inhibition of CYP2D6 (unknown origin) at 10 uM relative to control; type: ADME
[6] = Aqueous solubility of the compound; type: physicochemical; details: buffer
[7] = Permeability of the compound by PAMPA; type: ADME; details: read-out: permeability
[8] = Metabolic stability in human liver microsomes measured for 30 mins; type: ADME, Microsome; details: read-out: Stability
Method in brief: (§2)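 Test compound incubated 30 min with human or rat liver microsomes; stability given as percent remaining.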

[9] = Metabolic stability in rat liver microsomes measured for 30 mins; type: ADME, Microsome; details: read-out: Stability; method in brief: as §2

Sequence of Melanin-concentrating hormone receptor 1 (Q99705 whole entry): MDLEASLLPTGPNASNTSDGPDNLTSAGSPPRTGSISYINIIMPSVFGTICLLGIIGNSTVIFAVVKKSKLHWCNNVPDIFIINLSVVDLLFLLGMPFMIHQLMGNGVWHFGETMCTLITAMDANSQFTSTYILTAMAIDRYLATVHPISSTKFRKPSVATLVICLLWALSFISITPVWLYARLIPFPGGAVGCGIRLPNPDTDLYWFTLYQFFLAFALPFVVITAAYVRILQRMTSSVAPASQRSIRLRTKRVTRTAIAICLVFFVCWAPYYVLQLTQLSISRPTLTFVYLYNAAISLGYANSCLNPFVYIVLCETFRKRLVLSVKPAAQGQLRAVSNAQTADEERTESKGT
Sequence of CYP2D6 (P10635 whole entry): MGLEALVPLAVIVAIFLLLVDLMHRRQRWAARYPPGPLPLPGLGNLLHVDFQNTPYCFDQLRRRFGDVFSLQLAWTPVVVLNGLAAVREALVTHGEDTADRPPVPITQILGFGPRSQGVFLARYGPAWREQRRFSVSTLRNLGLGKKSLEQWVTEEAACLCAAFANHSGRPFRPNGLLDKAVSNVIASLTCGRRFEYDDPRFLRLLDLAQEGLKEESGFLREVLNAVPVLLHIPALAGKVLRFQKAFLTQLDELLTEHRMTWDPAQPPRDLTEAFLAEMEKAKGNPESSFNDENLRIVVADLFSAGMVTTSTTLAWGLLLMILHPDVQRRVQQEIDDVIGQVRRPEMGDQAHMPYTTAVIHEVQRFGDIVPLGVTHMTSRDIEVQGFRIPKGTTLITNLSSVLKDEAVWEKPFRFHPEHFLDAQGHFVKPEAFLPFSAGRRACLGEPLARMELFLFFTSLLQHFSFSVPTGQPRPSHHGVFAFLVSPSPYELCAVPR
Sequence of CYP3A4 (P08684 whole entry): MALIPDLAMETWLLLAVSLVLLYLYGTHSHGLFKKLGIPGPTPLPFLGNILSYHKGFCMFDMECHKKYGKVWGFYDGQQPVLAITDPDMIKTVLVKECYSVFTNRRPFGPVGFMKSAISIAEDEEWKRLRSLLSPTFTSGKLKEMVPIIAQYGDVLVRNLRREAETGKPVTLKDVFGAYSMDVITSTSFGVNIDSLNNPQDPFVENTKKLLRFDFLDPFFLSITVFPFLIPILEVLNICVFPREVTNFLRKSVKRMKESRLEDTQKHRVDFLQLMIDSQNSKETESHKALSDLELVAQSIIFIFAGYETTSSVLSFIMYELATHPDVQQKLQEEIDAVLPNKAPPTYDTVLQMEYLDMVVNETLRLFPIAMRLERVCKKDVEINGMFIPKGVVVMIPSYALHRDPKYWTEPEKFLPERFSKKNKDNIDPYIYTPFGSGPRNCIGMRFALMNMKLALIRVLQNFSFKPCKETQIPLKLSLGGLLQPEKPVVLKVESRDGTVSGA

Row | Compound | IC50 [1] [nM] | further results
1 | COc1cc(N2Cc3ccc(Cc4cccc(F)c4)nc3C2=O)ccc1OCCN1CCCC1 | 410 | –
2 | COc1cc(N2Cc3ccc(Sc4ccccc4)nc3C2=O)ccc1OCCN1CCCC1 | 20 | F (Rattus norvegicus [2]): 35%; Vdss (Rattus norvegicus [3]): 22.7 L/kg; half-life [4]: 2.8 h; AUC (Rattus norvegicus [5]): 320 ng·h/mL
3 | COc1cc(N2Cc3ccc(Sc4ccc(F)c(F)c4)nc3C2=O)ccc1OCCN1CCCC1 | 50 | –
4 | COc1cc(N2Cc3ccc(Cc4ccccc4C)nc3C2=O)ccc1OCCN1CCCC1 | 720 | –
5 | CCc1ccccc1-c1ccc2c(n1)C(=O)N(c1ccc(OCCN3CCCC3)c(OC)c1)C2 | 2000 | –
6 | COc1cc(N2Cc3ccc(Sc4ccc(F)cc4)nc3C2=O)ccc1OCCN1CCCC1 | 30 | inhibition at 10 µM (CYP3A4): < 10%; inhibition at 10 µM (CYP2D6): < 10%; solubility [6]: 104 µg/mL (≈ 217 µM); Papp [7]: 1.9 ×10⁻⁶ cm/s; remaining at 0.5 h [8]: 97%; remaining at 0.5 h [9]: 79%; F (Rattus norvegicus [2]): 92%; Vdss (Rattus norvegicus [3]): 8.3 L/kg; half-life [4]: 3.4 h; AUC (Rattus norvegicus [5]): 5700 ng·h/mL
7 | COc1cc(N2Cc3ccc(-c4ccc(C#N)cc4)nc3C2=O)ccc1OCCN1CCCC1 | 10000 | –
8 | COc1cc(N2Cc3ccc(Cc4ccc(C(C)(C)C)cc4)nc3C2=O)ccc1OCCN1CCCC1 | 1910 | –
9 | COc1cc(N2Cc3ccc(-c4cccc(C)c4C)nc3C2=O)ccc1OCCN1CCCC1 | 190 | –
10 | COc1cc(N2Cc3ccc(Cc4ccc(F)cc4)nc3C2=O)ccc1OCCN1CCCC1 | 80 | –
11 | COc1cc(N2Cc3ccc(-c4ccc(C)c(C)c4)nc3C2=O)ccc1OCCN1CCCC1 | 180 | –
12 | COc1cc(N2Cc3ccc(Sc4ccc(C)cc4)nc3C2=O)ccc1OCCN1CCCC1 | 60 | –
13 | COc1cc(N2Cc3ccc(-c4ccccc4Cl)nc3C2=O)ccc1OCCN1CCCC1 | 510 | –
14 | COc1cccc(-c2ccc3c(n2)C(=O)N(c2ccc(OCCN4CCCC4)c(OC)c2)C3)c1 | 2010 | –
15 | COc1cc(N2Cc3ccc(-c4cccc(Cl)c4)nc3C2=O)ccc1OCCN1CCCC1 | 5650 | –
16 | COc1cc(N2Cc3ccc(Cc4ccc(C)cc4)nc3C2=O)ccc1OCCN1CCCC1 | 160 | –
17 | COc1cc(N2Cc3ccc(-c4ccc(F)cc4)nc3C2=O)ccc1OCCN1CCCC1 | 3100 | –
18 | CCc1ccc(-c2ccc3c(n2)C(=O)N(c2ccc(OCCN4CCCC4)c(OC)c2)C3)cc1 | 50 | –
19 | COc1cc(N2Cc3ccc(Sc4ccc(F)c(Cl)c4)nc3C2=O)ccc1OCCN1CCCC1 | 50 | –
20 | COc1cc(N2Cc3ccc(-c4ccc(Cl)cc4)nc3C2=O)ccc1OCCN1CCCC1 | 440 | –

Row | Compound | IC50 [1] [nM] | further results
21 | C=Cc1ccc(-c2ccc3c(n2)C(=O)N(c2ccc(OCCN4CCCC4)c(OC)c2)C3)cc1 | 130 | –
22 | CCCCc1ccc(-c2ccc3c(n2)C(=O)N(c2ccc(OCCN4CCCC4)c(OC)c2)C3)cc1 | 2780 | –
23 | COc1cc(N2Cc3ccc(Sc4ccc(F)cc4Cl)nc3C2=O)ccc1OCCN1CCCC1 | 80 | –
24 | COc1cc(N2Cc3ccc(Cc4ccc(Cl)cc4)nc3C2=O)ccc1OCCN1CCCC1 | 120 | –
25 | COc1cc(N2Cc3ccc(Sc4ccc(Cl)cc4)nc3C2=O)ccc1OCCN1CCCC1 | 40 | –
26 | COc1cc(N2Cc3ccc(Cc4ccccc4)nc3C2=O)ccc1OCCN1CCCC1 | 70 | –
27 | COc1cc(N2Cc3ccc(-c4ccccc4C)nc3C2=O)ccc1OCCN1CCCC1 | 1040 | –
28 | COc1cc(N2Cc3ccc(-c4ccc(C(C)(C)C)cc4)nc3C2=O)ccc1OCCN1CCCC1 | 320 | –
29 | COc1cc(N2Cc3ccc(-c4ccccc4)nc3C2=O)ccc1OCCN1CCCC1 | 10000 | –
30 | COc1cc(N2Cc3ccc(-c4ccccc4F)nc3C2=O)ccc1OCCN1CCCC1 | 4130 | –
31 | COc1cc(N2Cc3ccc(Sc4ccc(F)cc4F)nc3C2=O)ccc1OCCN1CCCC1 | 60 | –
32 | COc1cc(N2Cc3ccc(-c4ccc(C(C)C)cc4)nc3C2=O)ccc1OCCN1CCCC1 | 90 | –
33 | COc1cc(N2Cc3ccc(-c4cc(C)ccc4C)nc3C2=O)ccc1OCCN1CCCC1 | 300 | –
34 | COc1cc(N2Cc3ccc(-c4ccc(C(F)(F)F)cc4)nc3C2=O)ccc1OCCN1CCCC1 | 540 | –
35 | COc1ccc(-c2ccc3c(n2)C(=O)N(c2ccc(OCCN4CCCC4)c(OC)c2)C3)cc1 | 340 | –
36 | COc1cc(N2Cc3ccc(-c4ccc(C)cc4)nc3C2=O)ccc1OCCN1CCCC1 | 80 | –
37 | CCCc1ccc(-c2ccc3c(n2)C(=O)N(c2ccc(OCCN4CCCC4)c(OC)c2)C3)cc1 | 210 | –
38 | COc1cc(N2Cc3ccc(-c4ccccc4OC)nc3C2=O)ccc1OCCN1CCCC1 | 7110 | –
39 | COc1ccc(Sc2ccc3c(n2)C(=O)N(c2ccc(OCCN4CCCC4)c(OC)c2)C3)cc1 | 100 | –
